Data reported in publication PMC3228886 (Journal of medicinal chemistry, 2011).
pEC50: −log10 of the molar value. Where a name gives a salt, the structure may show the parent alone.

What was measured:
human TLR2 = human TLR2 (Homo sapiens, UniProt O60603); experiment: TLR2-specific NF-κB induction reporter gene assay; assay type: cell-based; details: for TLR2-agonistic activity (in words): TLR2-specific reporter gene assay
Outline: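 HEK-Blue reporter cells carry stably expressed secreted alkaline phosphatase under NF-κB promoters, inducible by TLR2 agonists. Cells were seeded at ~10⁵ cells/mL and grown to confluency, then stimulated for 12 h with serially diluted test compound. Supernatant sAP was read spectrophotometrically at 620 nm using an alkaline phosphatase-specific chromogen in the detection medium. Samples were run in quadruplicate, reported as means with standard deviations.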

Water solubility = assay type: physicochemical
human blood = details: ex vivo human blood models; cited from earlier work
rabbit = rabbit models; cited from earlier work
[1] = test system: murine models of immunization; details: cited from earlier work

human TLR2, sequence (O60603 21-784): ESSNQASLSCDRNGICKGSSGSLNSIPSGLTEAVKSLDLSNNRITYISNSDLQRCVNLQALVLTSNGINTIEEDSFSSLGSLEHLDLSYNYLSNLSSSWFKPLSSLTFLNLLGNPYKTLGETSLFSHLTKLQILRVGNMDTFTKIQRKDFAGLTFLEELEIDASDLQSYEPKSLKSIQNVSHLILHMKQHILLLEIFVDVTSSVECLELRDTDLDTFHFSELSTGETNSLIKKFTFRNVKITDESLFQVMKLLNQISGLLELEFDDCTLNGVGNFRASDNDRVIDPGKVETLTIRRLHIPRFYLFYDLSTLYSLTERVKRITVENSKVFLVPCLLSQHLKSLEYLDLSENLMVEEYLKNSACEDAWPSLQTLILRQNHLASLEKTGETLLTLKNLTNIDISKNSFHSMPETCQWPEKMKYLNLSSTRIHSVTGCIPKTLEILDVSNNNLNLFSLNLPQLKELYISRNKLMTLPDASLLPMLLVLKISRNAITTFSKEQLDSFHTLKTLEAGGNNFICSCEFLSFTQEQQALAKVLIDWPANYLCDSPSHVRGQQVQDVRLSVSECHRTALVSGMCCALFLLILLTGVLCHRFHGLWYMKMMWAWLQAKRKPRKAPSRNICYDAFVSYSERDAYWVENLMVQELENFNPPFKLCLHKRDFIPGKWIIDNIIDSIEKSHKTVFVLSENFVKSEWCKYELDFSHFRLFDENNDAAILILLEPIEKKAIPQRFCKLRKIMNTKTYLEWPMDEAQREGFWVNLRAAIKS
human TLR2, sequence (Q9Y2C9 32-796 partner): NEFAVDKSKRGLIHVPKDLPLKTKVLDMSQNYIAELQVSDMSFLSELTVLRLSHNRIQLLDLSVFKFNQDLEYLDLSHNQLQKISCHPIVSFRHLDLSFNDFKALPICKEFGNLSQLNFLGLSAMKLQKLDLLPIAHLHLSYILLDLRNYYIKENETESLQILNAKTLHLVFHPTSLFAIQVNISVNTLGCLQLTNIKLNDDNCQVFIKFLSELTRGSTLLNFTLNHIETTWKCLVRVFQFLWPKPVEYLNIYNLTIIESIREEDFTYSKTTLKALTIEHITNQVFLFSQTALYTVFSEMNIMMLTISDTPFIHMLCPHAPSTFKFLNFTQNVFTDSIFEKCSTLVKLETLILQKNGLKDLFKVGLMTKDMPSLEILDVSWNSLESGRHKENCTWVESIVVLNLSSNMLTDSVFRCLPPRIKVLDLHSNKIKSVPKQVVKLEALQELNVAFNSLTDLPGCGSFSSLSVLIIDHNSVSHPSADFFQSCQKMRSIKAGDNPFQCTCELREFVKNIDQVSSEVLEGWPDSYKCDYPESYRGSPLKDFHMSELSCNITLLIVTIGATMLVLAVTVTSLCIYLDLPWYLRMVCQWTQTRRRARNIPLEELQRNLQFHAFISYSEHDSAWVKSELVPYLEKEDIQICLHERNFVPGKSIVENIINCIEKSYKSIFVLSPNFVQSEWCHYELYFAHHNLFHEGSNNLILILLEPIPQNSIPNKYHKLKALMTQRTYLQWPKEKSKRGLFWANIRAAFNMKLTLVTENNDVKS

## CCCCCCCCCCCCCCCC(=O)OC[C@H](CSC[C@H](N)C(=O)NCC(=O)OC(C)C)OC(=O)CCCCCCCCCCCCCCC [Compound 7]
Human TLR2
  TLR2-agonistic activity (in words): highly active
Water solubility
  Water solubility: not water-soluble

## CCCCC/C=C\C/C=C\CCCCCCCC(=O)OC[C@H](CSC[C@H](N)C(=O)NCC(=O)OC(C)C)OC(=O)CCCCCCC/C=C\C/C=C\CCCCC [Compound 8]
Human TLR2
  TLR2-agonistic activity (in words): highly active
Water solubility
  Water solubility: not water-soluble

## CC/C=C\C/C=C\C/C=C\CCCCCCCC(=O)OC[C@H](CSC[C@H](N)C(=O)NCC(=O)OC(C)C)OC(=O)CCCCCCC/C=C\C/C=C\C/C=C\CC [Compound 9]
Human TLR2
  TLR2-agonistic activity (in words): highly active
Water solubility
  Water solubility: not water-soluble

## CCCCCCCCCCCCCCCC(=O)OC[C@H](CSC[C@H](NC(=O)CC[C@H](N)C(=O)O)C(=O)NCC(=O)OC(C)C)OC(=O)CCCCCCCCCCCCCCC [Compound 11]
Human TLR2
  TLR2-agonistic activity (in words): virtually inactive

## CCCCCCCCCCCC(=O)OC[C@H](CSC[C@H](N)C(=O)N[C@@H](CO)C(=O)O)OC(=O)CCCCCCCCCCC [Compound 17]
Human TLR2
  TLR2-agonistic activity (in words): lower in activity than the parent PAM2CS compound

## CCCCCCCCCCCCCC(=O)OC[C@H](CSC[C@H](N)C(=O)N[C@@H](CO)C(=O)O)OC(=O)CCCCCCCCCCCCC [Compound 18]
Human TLR2
  TLR2-agonistic activity (in words): lower in activity than the parent PAM2CS compound

## CCCCCCCCCCCCCCCCCC(=O)OC[C@H](CSC[C@H](N)C(=O)N[C@@H](CO)C(=O)O)OC(=O)CCCCCCCCCCCCCCCCC [Compound 19]
Human TLR2
  TLR2-agonistic activity (in words): lower in activity than the parent PAM2CS compound

## CCOCCOCCOCCCNCC(=O)OC[C@H](CSC[C@H](N)C(=O)N[C@@H](CO)C(=O)O)OC(=O)CNCCCOCCOCCOCC [Compound 24]
Human TLR2
  TLR2-agonistic activity (in words): inactive

## CCCCCCCCCCCCCCCC(=O)OC[C@@H](O)CSC[C@H](N)C(=O)N[C@@H](CO)C(=O)O [Compound 35]
Human TLR2
  TLR2-agonistic activity (in words): unexpectedly active

## CCCCCCCCCCCCCCCC(=O)O[C@H](CO)CSC[C@H](N)C(=O)N[C@@H](CO)C(=O)O [Compound 38]
Human TLR2
  TLR2-agonistic activity (in words): unexpectedly active

## CCCCCCCCCCCCCCCC(=O)OCCSC[C@H](N)C(=O)N[C@@H](CO)C(=O)OC [Compound 44, 2-(((R)-2-amino-3-(((S)-3-hydroxy-1-methoxy-1-oxopropan-2-yl)amino)-3-oxopropyl)thio)ethyl palmitate, trifluoroacetate]
Human TLR2
  pEC50: 8.26
  TLR2-agonistic activity (in words): quite active
Water solubility
  Water solubility: water-soluble

## CCCCCCCCCCCCCCCC(=O)OCCCSC[C@H](N)C(=O)N[C@@H](CO)C(=O)OC [Compound 47, 3-(((R)-2-amino-3-(((S)-3-hydroxy-1-methoxy-1-oxopropan-2-yl)amino)-3-oxopropyl)thio)propyl palmitate, trifluoroacetate]
Human TLR2
  TLR2-agonistic activity (in words): completely inactive

## CCCCCCCCCCCCCCCCOC(=O)CSC[C@H](N)C(=O)N[C@@H](CO)C(=O)OC [Compound 50, (S)-methyl 2-((R)-2-amino-3-((2-(hexadecyloxy)-2-oxoethyl)thio)propanamido)-3-hydroxypropanoate, trifluoroacetate]
Human TLR2
  TLR2-agonistic activity (in words): virtually bereft of activity

## CCCCCCCCCCCCCCCCOC(=O)CCSC[C@H](N)C(=O)N[C@@H](CO)C(=O)OC [Compound 53, (S)-methyl 2-((R)-2-amino-3-((3-(hexadecyloxy)-3-oxopropyl)thio)propanamido)-3-hydroxypropanoate, trifluoroacetate]
Human TLR2
  TLR2-agonistic activity (in words): virtually bereft of activity

## CCCCCCCCCCCCCCCC(=O)OC[C@H](CSC(C)(C)[C@@H](N)C(=O)N[C@@H](CO)C(=O)OC)OC(=O)CCCCCCCCCCCCCCC [Compound 59]
Human TLR2
  TLR2-agonistic activity (in words): inactive

## CCCCCCCCCCCCCCCC(=O)OC[C@H](CSC(C)(C)[C@H](N)C(=O)N[C@@H](CO)C(=O)O)OC(=O)CCCCCCCCCCCCCCC [Compound 64]
Human TLR2
  TLR2-agonistic activity (in words): inactive

## CCCCCCCCCCCCCCCC(=O)OC[C@H](CSCC[C@H](N)C(=O)N[C@@H](CO)C(=O)O)OC(=O)CCCCCCCCCCCCCCC [Compound 69]
Human TLR2
  TLR2-agonistic activity (in words): inactive

## CCCCCCCCCCCCCCCC(=O)OC[C@H](CSCCC(=O)N[C@@H](CO)C(=O)OC)OC(=O)CCCCCCCCCCCCCCC [Compound 74]
Human TLR2
  TLR2-agonistic activity (in words): inactive

## CCCCCCCCCCCCCCCC(=O)OCC(CSC[C@H](N)C(=O)N[C@@H](CO)C(=O)O)OC(=O)CCCCCCCCCCCCCCC (stereo partly drawn) [PAM2CS, S-[2,3-bis(palmitoyloxy)-(2RS)-propyl]-R-cysteinyl-S-serine]
Human blood
  Pro-inflammatory activity: devoid of any detectable pro-inflammatory activity
rabbit
  Local reactogenicity and pyrogenicity: devoid
[1]
  Adjuvanticity: potently adjuvantic
